Assay results published in PubChem BioAssay AID624431 (The Scripps Research Institute Molecular Screening Center, 2012).
This is one part of the list. Values without a mark were called inactive. Calls of active or inactive are those of the source.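 How the source made its calls: active means mean inhibition over triplicates exceeds the hit threshold derived for the earlier primary screening run (cut at about 25% in these data); inactive means the rest.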

molecular target: Arf-GAP with SH3 domain, ANK repeat and PH domain-containing protein 1 (Homo sapiens) (UniProt Q9ULH1); test: blockers of ASAP1-stimulated Arf1 GTP hydrolysis – biochemical, fluorescence polarization, human, triplicate, confirmation (AID 624431); conditions: ASAP1-stimulated Arf1 GTPase, GDP fluorescence polarization; at 16.5 µM; stronger effect = higher value
Sequence (Q9ULH1 325-724 limits assumed): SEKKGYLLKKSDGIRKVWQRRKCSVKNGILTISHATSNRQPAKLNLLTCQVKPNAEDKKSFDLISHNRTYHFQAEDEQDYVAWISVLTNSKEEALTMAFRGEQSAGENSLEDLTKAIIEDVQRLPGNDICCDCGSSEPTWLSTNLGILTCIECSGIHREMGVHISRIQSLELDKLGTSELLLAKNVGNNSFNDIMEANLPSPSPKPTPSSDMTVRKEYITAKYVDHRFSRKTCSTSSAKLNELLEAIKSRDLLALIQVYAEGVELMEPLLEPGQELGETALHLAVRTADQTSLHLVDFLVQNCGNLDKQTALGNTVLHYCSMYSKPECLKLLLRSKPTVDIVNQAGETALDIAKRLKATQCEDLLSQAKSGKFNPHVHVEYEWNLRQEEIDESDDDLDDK
Method in brief: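 Detection: Fluorescence polarization, free GDP displacing antibody-bound GDP Alexa 633 tracer | System: ASAP1 GAP domain protein (residues 325-724) | Schedule: 20-min ASAP1–compound and 120-min Arf1-GTP steps at 25 °C, 60-min tracer | Benchmarks: Wells without ASAP1 as full-inhibition reference control | Read-out: % inhibition versus wells lacking ASAP1 | Compound dosing: 16.5 µM single dose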

SMILES	inhibition
CC(=O)c1cccc(-c2cnc3c(NC=O)cc(-c4ccc(N5CCN(C)CC5)cc4)cn23)c1	77.7% (active)
COc1cc(/C=N/Nc2nn3cnnc3c3ccccc23)cc(OC)c1OC	39% (active)
CC(=O)Nc1cc(-c2ccc(N3CCN(C)CC3)cc2)cn2c(-c3cccc(C(=O)N(C)C)c3)cnc12	69.3% (active)
CCN(CC)c1ccc2cc(C(N)=O)/c(=N\NC(=O)c3ccncc3)oc2c1	87.2% (active)
C=CCNc1nc(N)c(C(=C(C#N)C#N)c2ccccc2)s1	13.1%
C=CCC[C@@H](CCCCC)OC(=O)/C=C/[C@@H](O)[C@H](O)C[C@H](O)CC=C	1.35%
OCCNc1nc(Nc2ccc(Cl)c(Cl)c2)nc2ccccc12	26.6% (active)
O=C(NC1=CC(=O)c2ccccc2C1=O)c1ccccc1	13.6%
Cc1ccc2nc(SCC(=O)N3CC(C)OC(C)C3)nc(=O)n2c1 (stereo unspecified)	54.1% (active)
O=c1/c(=C/c2ccc(CNS(=O)(=O)c3ccccc3)o2)sc2n1CCN=2	-9.13%
COc1ccc(-n2nnnc2SCC(=O)c2ccc(OC)c(OC)c2)cc1	30.7% (active)
CCOC(=O)c1ccc(Nc2cc3ccccc3c(=O)[nH]2)cc1	9.9%
COc1ccc(/C=N/Nc2ncnc3sc4c(c23)CCCC4)cc1O	26.2% (active)
COc1ccc(C(CNC(=O)c2cccc(S(=O)(=O)Nc3ccccc3Cl)c2)N2CCOCC2)cc1 (stereo unspecified)	16.6%
CC(=O)Nc1cc(-c2ccc(N3CCN(C)CC3)cc2)cn2c(-c3ccc(F)cc3)cnc12	40.5% (active)
CC(=O)N(C1=C(Cl)C(=O)c2ccccc2C1=O)c1ccc(C(=O)O)cc1	22.3%
c1ccc(-c2cc(-c3nnc4sc(-c5ccccn5)nn34)[nH]n2)cc1	33% (active)
Cc1cccc(-n2ncc(Cl)c(Cl)c2=O)c1	-3.51%
COC(=O)c1ccc(NCC(=O)c2ccccc2)cc1	-2.85%
CCN1CCN(CCNC(=O)c2ccc3c(c2)NC(=O)/C(=C\c2ccc(OC)c(OC)c2)S3)CC1	94% (active)
N#Cc1cc([N+](=O)[O-])ccc1Oc1cccc(/C=N/NC(=O)c2ccc(Cl)cc2)c1	31.5% (active)
